Compound activity: PubChem BioAssay, The Scripps Research Institute Molecular Screening Center
In the library only some 4.5% were active in any assay of this set; here they are far more common.
TAAR1 antag: human TAAR1 antagonists, primary screen, Fluo-8 calcium fluorescence, CHO RD-HGA16 cells | inhibition, % at 3 µM | actives 1.5% (n = 360,000) | antagonist | Trace amine-associated receptor 1 (Homo sapiens), Q96RJ0;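 active means inhibition above a per-plate cutoff, the mean inhibition of test compounds on that plate plus 3 SD, cut at about 49% in these data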;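 further: 0% = DMSO plus EC80 beta-PEA response and 100% = DMSO alone without agonist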
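Assay system: CHO-derived RD-HGA16 cells stably expressing human TAAR1 plus Gα16. Timing: 140 s kinetic read after compound, 140 s after agonist. Technique: kinetic Fluo-8 calcium fluorescence measurement. Measure: % inhibition of agonist calcium response.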
TAAR1 ag: human TAAR1 agonists, primary screen, Fluo-8 calcium fluorescence, CHO RD-HGA16 cells; Trace amine-associated receptor 1 (Homo sapiens), Q96RJ0; actives 0.99% (n = 360,000); vehicle wells 0%, saturating PEA agonist 100%; AID 624467, 2012; activation, % at 3 µM;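 active means activation above the mean activation of all test compounds in the run plus 3 SD, cut at about 38% in these data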
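System: CHO-derived RD-HGA16 cells with stable Gα16 and human TAAR1 / Times: 17-24 h plating, Fluo-8 75 min 37 °C, 30 min RT / Technique: calcium-sensitive Fluo-8 signal, excitation 470-495, emission 515-575 nm / Measure: % activation relative to PEA EC100 response / Benchmarks: DMSO and PEA EC100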
OX1R antag-1: OX1R (HCRTR1) antagonists, primary screen, fluorescence, CHO/OX1R cells, Fluo-8 calcium, orexin A; Fluo-8 calcium fluorescence; actives 0.43% (n = 330,000); inhibition, % at 5 µM;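 active means inhibition above its plate's threshold, mean inhibition of all tested compounds on the plate plus 3 SD, cut at about 37% in these data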;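 further: 0% = orexin A challenge wells and 100% = SB-334867-A antagonist wells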
Target sequence (O43613 whole entry, looked up): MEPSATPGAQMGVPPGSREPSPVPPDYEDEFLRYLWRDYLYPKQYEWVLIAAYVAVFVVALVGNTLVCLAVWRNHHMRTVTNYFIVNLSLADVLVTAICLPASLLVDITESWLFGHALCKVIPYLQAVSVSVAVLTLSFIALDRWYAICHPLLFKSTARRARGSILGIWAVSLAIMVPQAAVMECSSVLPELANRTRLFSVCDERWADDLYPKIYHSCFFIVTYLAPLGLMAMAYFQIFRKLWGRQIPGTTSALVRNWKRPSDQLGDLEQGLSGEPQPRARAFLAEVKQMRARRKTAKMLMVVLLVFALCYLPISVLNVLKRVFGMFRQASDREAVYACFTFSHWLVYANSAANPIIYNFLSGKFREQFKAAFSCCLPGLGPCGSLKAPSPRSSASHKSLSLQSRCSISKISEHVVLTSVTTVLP
GPR7 antagonist: GPR7 receptor antagonists, primary screen, cell-based, fluorescence, single concentration; Neuropeptides B/W receptor type 1 (Homo sapiens), P48145; GPR7-expressing cells, fluorescence antagonist assay; inhibition, % at 4.4 µM; actives 1.1% (n = 290,000); AID 1861, 2009; in the data active means inhibition above about 16%, passing the limit was not always enough;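 further: cells stimulated with the agonist NPW; 0% = agonist with vehicle and 100% = vehicle without agonist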
CHO parental Ca: ATP-evoked calcium signal inhibitors, parental CHO, primary screen, counter-screen for OX1R antagonist project, cell-based, fluorescence, Fluo-8 calcium dye; inhibition, % at 5.6 µM; AID 463079, 2010; parental CHO-K1, ATP-induced calcium, Fluo-8 fluorescence; actives 0.63% (n = 330,000);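 active means inhibition above that plate's mean sample inhibition plus 3 SD, cut at about 26% in these data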;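 further: 0% = ATP-challenged DMSO wells and 100% = DMSO wells without ATP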
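Test system: untransfected parental CHO cell line. Compound: one dose, 5.6 µM nominal. Detection: intracellular calcium via Fluo-8 no-wash fluorescent dye. Measure: % inhibition. Benchmarks: ATP-challenged DMSO wells low, unchallenged DMSO wells high.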
OX1R antag-2: antagonists of human orexin 1 receptor (OX1R) | actives 1.8% (n = 330,000) | Orexin/Hypocretin receptor type 1 (Homo sapiens), O43613 | inhibition, % at 6.6 µM | OX1R-expressing cells, FRET antagonist read-out; in the data active means inhibition mostly above about 38%, no sharp cut-off; inactive means mostly below about 40%;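 further: 0% = agonist challenge alone and 100% = reference antagonist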
GPR7 antag conf: GPR7 receptor antagonists, confirmation, cell-based, fluorescence, single concentration | shares compounds with GPR7 antagonist | inhibition, % at 4.4 µM | actives 52% (n = 2,400) | GPR7-expressing cells, calcium fluorescence antagonist mode; in the data active means inhibition above about 24%;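 further: stimulated with the GPR7 agonist NPW; 0% = agonist plus vehicle and 100% = vehicle alone without agonist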
MCHR1 antagonist: MCHR1 antagonists in cells, counter-screen for GPR7 antagonist project, cell-based, fluorescence, human; MCHR1-expressing cells, fluorescence antagonist assay; AID 2148, 2009; shares compounds with GPR7 antagonist; actives 62% (n = 2,400); inhibition, % at 4.4 µM; in the data active means inhibition above about 22%;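 further: 0% = vehicle with agonist and 100% = vehicle without agonist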
* hit, by the source's call; / = not tested or not shown.

SMILES	TAAR1 antag	TAAR1 ag	OX1R antag-1	GPR7 antagonist	CHO parental Ca	OX1R antag-2	GPR7 antag conf	MCHR1 antagonist
CC(=O)O[C@@H]1C[C@H]2C(C)(C)C(=O)C=C[C@]2(C)[C@H]2CC[C@@]3(C)[C@H](c4ccoc4)OC(=O)[C@H]4O[C@]43[C@@]21C	20	21	-19	28*	-6	17	42*	18
COc1cccc(C(C(=O)NC2CCCCC2)N(C(=O)c2ccco2)c2ccccc2OC)c1 (configuration not stated)	10	-3	-16	13	-16	48	/	/
O=C1N=C(N2CCOCC2)S/C1=C\c1ccc(OS(=O)(=O)c2ccccc2)cc1	15	10	-33	7	-14	2	/	/
COCCN(C(=O)c1csnn1)C(C(=O)NC1CCCC1)c1ccccc1 (configuration not stated)	9	-1	-24	44*	-18	15	1	-6
CC(=O)c1ccc(S(=O)(=O)N2CCN(C(=O)CSc3ccc(C)c(C)c3)CC2)cc1	13	-2	-2	35*	4	17	20	7
N=c1n(Cc2ccccc2)c2ccccc2n1CC(O)COc1ccc(Cl)cc1Cl (configuration not stated)	23	47*	/	28*	/	/	77*	98*
COc1ccc(-n2nc3c(N4CCC(C(=O)NCc5ccccc5C)CC4)nnc(C)c3c2C)cc1	/	/	-19	-4	-24	2	/	/
Cc1noc(C)c1CSc1nc2ccccc2n1CCc1ccccc1	-25	1	20	26*	-19	36	-3	10
COc1ccccc1C(=O)Nc1c(C(=O)N(CCN(C)C)Cc2ccco2)oc2ccccc12	38	19	0	29*	-6	17	48*	62*
O=C(NCCS(=O)(=O)NCc1ccccc1Cl)c1ccc2c(c1)OCO2	-19	1	-3	/	-13	5	/	/
CC(C)Nc1nnc(SCc2cc(=O)n3ccsc3n2)s1	-2	-1	-18	25*	-2	23	-4	-12
CCOC(=O)C1=CCN(S(=O)(=O)c2ccccc2F)C1c1ccccc1 (configuration not stated)	-15	-1	/	/	/	/	/	/
CN1C(=O)C(=C2CCCCCC2)SC1=S	-20	16	-10	31*	-18	32	-6	-3
O=C(Cc1n[nH]c(=O)c2ccccc12)OCC(=O)c1ccc2c(c1)OCCO2	2	6	-19	28*	-19	25	-9	15
O=C(Nc1ccc(OCc2ccccc2)cc1)c1ccccc1	-3	1	-14	-13	-4	21	/	/
Nc1ccn([C@@H]2O[C@H](C(=O)N[C@H](CO)c3ccccc3)[C@@H](O)[C@H]2O)c(=O)n1	-10	4	/	/	/	/	/	/
CCOC(=O)C1CCN(c2ncnc3c2nnn3Cc2ccccc2Cl)CC1	-34	1	-15	22*	-20	26	26*	29*
CSc1cccc(NC(=S)NN/C(=N/S(=O)(=O)c2ccccc2)N2CCCC2)c1	0	2	/	/	/	/	/	/
Cc1nc(N2CCN(c3ccccc3)CC2)nc2c1C(=O)CC(C)C2 (configuration not stated)	2	13	-15	-14	-13	7	/	/
CC(=O)NC(C)(c1ccccc1)c1nc(-c2cccc(C#N)c2)cs1 (configuration not stated)	-11	-1	/	/	/	/	/	/
CCOC(=O)C1=C(c2ccccc2)NC(=O)NC1c1ccc(O)c(Cl)c1 (configuration not stated)	41	1	9	75*	-3	8	66*	49*
CCN(CC)S(=O)(=O)c1cc(C(=O)OC)ccc1Cl	2	-1	-6	37*	-10	11	-1	-4
COc1cccc(CNC(=O)[C@H]2CCCN2C(=O)[C@H]2CCCN2C(=O)c2cccc3ccccc23)c1	-7	-2	/	/	/	/	/	/
COC(=O)Nc1nnc(/C=C/c2ccc(OC)cc2)s1	5	6	-8	24*	-6	21	20	11
CCN(Cc1ccccc1)c1ccc(/C=N/N=C(N)N)cc1	-12	2	-27	-7	-7	3	/	/
SMILES	TAAR1 antag	TAAR1 ag	OX1R antag-1	GPR7 antagonist	CHO parental Ca	OX1R antag-2	GPR7 antag conf	MCHR1 antagonist
COc1ccc(/C=C2\CCc3ccccc3C2=O)cc1O	-9	6	-7	25*	-12	4	30*	34*
COc1ccc(OCC(=O)Nc2c(C(=O)N(CCN(C)C)Cc3ccco3)oc3ccccc23)cc1	41	13	13	28*	-3	20	23	35*
O=C(C(=O)N1CCC(CNS(=O)(=O)c2ccccc2OC(F)(F)F)CC1)c1cccs1	-13	4	/	/	/	/	/	/
O=C(NCCN1CCc2ccccc2C1)C1CCN(S(=O)(=O)N2CCC3(CC2)OCCO3)CC1	-9	16	-15	-8	-11	31	/	/
COC(=O)C1=C(C)N(Cc2ccccc2)C(=NCc2cccc(C(F)(F)F)c2)N[C@H]1c1cccc(F)c1	34	42*	2	38*	15	35	70*	71*
O=C(NCc1ccccc1)[C@@H]1CCCN1C(=O)[C@H]1CCCN1C(=O)c1cccs1	-40	2	/	/	/	/	/	/
CCOC(=O)C1(Cc2cccc(OC)c2)CCCN(S(=O)(=O)CC)C1 (configuration not stated)	-12	1	-10	27*	-9	8	-1	0
CCOc1ccc2[nH]c3c(N4CCc5ccccc5C4)ncnc3c2c1	-8	1	-9	-9	-16	13	/	/
CCCCNc1nc2ccccc2n1CC(=O)Nc1c(C)cccc1CC	-6	0	-30	33*	-20	20	32*	21
Cc1cc(/C=C2\C(=N)N3C(SCc4ccccc4)=NSC3=NC2=O)c(C)n1Cc1ccccc1	6	6	-5	-6	-2	6	/	/
CC(=O)c1cn(CCOc2cc(C)ccc2C)c2ccccc12	27	3	7	29*	33*	45	47*	68*
